Test results: ChEMBL document CHEMBL6083235, “Synthesis, evaluation and mechanistic insights of novel IMPDH inhibitors targeting ESKAPEE bacteria” (Eur J Med Chem, 2024)
Activity calls are given as the source filed them. No cut-off for these calls is given here.

Assays:
[1] = target: T1, Inosine-5'-monophosphate dehydrogenase (Pseudomonas aeruginosa (strain ATCC 15692 / DSM 22644 / CIP 104116 / JCM14847 / LMG 12228 / 1C / PRS 101 / PAO1)) (UniProt Q9HXM5); test: Inhibition of Pseudomonas aeruginosa IMPDH extracted form Escherichia coli BL21 (DE3)pDIA17 assessed as formation of NADH at 50 uM relative to control
T1 sequence (whole entry): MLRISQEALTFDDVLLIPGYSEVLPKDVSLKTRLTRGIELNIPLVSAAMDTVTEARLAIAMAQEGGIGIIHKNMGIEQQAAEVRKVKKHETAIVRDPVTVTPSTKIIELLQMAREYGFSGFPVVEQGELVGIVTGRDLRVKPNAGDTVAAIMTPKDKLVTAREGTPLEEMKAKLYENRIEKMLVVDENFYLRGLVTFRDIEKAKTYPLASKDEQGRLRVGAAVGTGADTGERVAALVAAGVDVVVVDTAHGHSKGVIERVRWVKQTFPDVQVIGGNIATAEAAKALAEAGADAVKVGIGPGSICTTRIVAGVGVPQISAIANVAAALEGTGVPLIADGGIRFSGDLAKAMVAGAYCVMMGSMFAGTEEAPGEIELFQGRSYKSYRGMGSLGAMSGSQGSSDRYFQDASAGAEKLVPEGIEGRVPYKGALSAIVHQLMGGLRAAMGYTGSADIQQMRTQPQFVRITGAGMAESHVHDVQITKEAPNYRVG
How it was run: (§1)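 His-tagged wild-type IMPDH (E. coli, P. aeruginosa or S. aureus) made in E. coli BL21(DE3)/pDIA17, purified by metal-affinity then gel filtration. NADH formation followed at 340 nm, 30 °C, with 0.2 mM IMP, 0.4 mM NAD⁺, 0.2 mM MgATP, 2 mM MgCl₂. Buffers: pa Tris-HCl 50 mM pH 8; ec Tris-HCl 50 mM pH 8, KCl 50 mM; sa Na₂CO₃ 50 mM pH 9.2, KCl 20 mM. Compound at 50 μM; % inhibition vs compound-free activity.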

[2] = target: T2, Inosine-5'-monophosphate dehydrogenase (Pseudomonas aeruginosa (strain ATCC 15692 / DSM 22644 / CIP 104116 / JCM14847 / LMG 12228 / 1C / PRS 101 / PAO1), UniProt Q9HXM5); test: Inhibition of Pseudomonas aeruginosa IMPDH extracted form Escherichia coli BL21 (DE3)pDIA17 assessed as formation of NADH; settings: read-out: I50
T2 sequence (Q9HXM5 whole entry): T1 sequence (whole entry)

[3] = target: Inosine-5'-monophosphate dehydrogenase 2 (Homo sapiens) (UniProt P12268); test: Inhibition of human IMPDH2 extracted form Escherichia coli BL21 (DE3)pDIA17 assessed as formation of NADH at 50 uM
Staphylococcus aureus [4] = test: Antibacterial activity against methicillin-resistant Staphylococcus aureus ATCC 43300 assessed as growth inhibition at 32 ug/ml relative to control; format: functional
Escherichia coli = test: Inhibition of Escherichia coli IMPDH delta Bateman domain extracted form Escherichia coli BL21 (DE3)pDIA17 assessed as formation of NADH at 50 uM relative to control
How it was run: (§2)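 Bateman-domain-deleted IMPDH (E. coli or P. aeruginosa), His-tagged, made in E. coli BL21(DE3)/pDIA17. NADH formation at 340 nm, 30 °C, 0.2 mM IMP, 0.4 mM NAD⁺, 0.2 mM MgATP, 2 mM MgCl₂. Buffer: ec Tris-HCl 50 mM pH 9, KCl 100 mM; pa Tris-HCl 50 mM pH 8, KCl 100 mM. Compound 50 μM; % inhibition relative to uninhibited enzyme.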

Pseudomonas aeruginosa = test: Inhibition of Pseudomonas aeruginosa IMPDH delta Bateman domain extracted form Escherichia coli BL21 (DE3)pDIA17 assessed as formation of NADH at 50 uM relative to control; how it was run: as §2
[5] = target: T3, Inosine-5'-monophosphate dehydrogenase (Escherichia coli K-12) (UniProt P0ADG7); test: Inhibition of Escherichia coli IMPDH extracted form Escherichia coli BL21 (DE3)pDIA17 assessed as formation of NADH at 50 uM relative to control; how it was run: as §1
T3 sequence (whole entry): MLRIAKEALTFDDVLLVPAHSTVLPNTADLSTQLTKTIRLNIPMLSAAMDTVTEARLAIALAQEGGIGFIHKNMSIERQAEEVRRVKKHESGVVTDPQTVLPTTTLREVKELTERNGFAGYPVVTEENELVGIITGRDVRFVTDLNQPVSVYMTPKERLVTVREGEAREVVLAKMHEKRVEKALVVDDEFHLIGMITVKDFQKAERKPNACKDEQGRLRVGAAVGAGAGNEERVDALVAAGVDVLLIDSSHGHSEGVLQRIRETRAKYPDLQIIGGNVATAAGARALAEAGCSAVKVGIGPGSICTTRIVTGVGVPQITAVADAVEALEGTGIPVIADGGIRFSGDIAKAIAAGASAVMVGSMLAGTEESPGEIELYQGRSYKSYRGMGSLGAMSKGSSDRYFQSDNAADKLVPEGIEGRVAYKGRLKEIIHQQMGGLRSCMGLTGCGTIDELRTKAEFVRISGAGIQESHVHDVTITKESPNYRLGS

Staphylococcus aureus [6] = test: Inhibition of Staphylococcus aureus IMPDH extracted form Escherichia coli BL21 (DE3)pDIA17 assessed as formation of NADH at 50 uM relative to control; how it was run: as §1
[7] = Inhibition of Escherichia coli IMPDH delta Bateman domain extracted form Escherichia coli BL21 (DE3)pDIA17 assessed as formation of NADH; settings: read-out: I50
How it was run: (§3)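 Bateman-domain-deleted IMPDH (E. coli or P. aeruginosa) from E. coli BL21(DE3)/pDIA17; NADH at 340 nm, 30 °C, 0.2 mM IMP, 0.4 mM NAD⁺, 0.2 mM MgATP, 2 mM MgCl₂; buffers as per variant (ec Tris-HCl pH 9/KCl 100 mM; pa Tris-HCl pH 8/KCl 100 mM). I50 by dose-response logistic fit, at least three experiments.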

[8] = Inhibition of Pseudomonas aeruginosa IMPDH delta Bateman domain extracted form Escherichia coli BL21 (DE3)pDIA17 assessed as formation of NADH; settings: read-out: I50; how it was run: as §3
[9] = target: T1, Inosine-5'-monophosphate dehydrogenase (Pseudomonas aeruginosa (strain ATCC 15692 / DSM 22644 / CIP 104116 / JCM14847 / LMG 12228 / 1C / PRS 101 / PAO1)); test: Non-competitive inhibition of Pseudomonas aeruginosa IMPDH in presence of 2 mM NAD+ by Michaelis-Menten equation
How it was run: (§4)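 Steady-state kinetics of P. aeruginosa ΔBateman IMPDH: initial rates (NADH at 340 nm, 30 °C, Tris-HCl 50 mM pH 8, KCl 100 mM) measured across variable IMP at saturating 2 mM NAD⁺, without or with several inhibitor concentrations; data from at least three experiments fitted to Michaelis–Menten and shown as Lineweaver-Burk plots.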

[10] = target: T1, Inosine-5'-monophosphate dehydrogenase (Pseudomonas aeruginosa (strain ATCC 15692 / DSM 22644 / CIP 104116 / JCM14847 / LMG 12228 / 1C / PRS 101 / PAO1)); test: Non-competitive inhibition of Pseudomonas aeruginosa IMPDH by Lineweaver-Burk plot analysis; how it was run: as §4
[11] = test system: Mycobacterium tuberculosis; test: Inhibition of Mycobacterium tuberculosis TMP kinase using 0.05 dTMP and 0.5 mM MgATP by measuring NADH consumption at 20 uM by coupled spectrophotometric assay
How it was run: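 Recombinant M. tuberculosis TMP kinase; activity at 30 °C by NADH consumption at 340 nm in a pyruvate kinase/lactate dehydrogenase/nucleoside diphosphate kinase coupled assay (2 units each). Medium: 50 mM Tris-HCl pH 7.4, 50 mM KCl, 2 mM MgCl2, 0.2 mM NADH, 1 mM phosphoenolpyruvate. ATP held at 0.5 mM and dTMP at 0.05 mM; compound at 20 μM.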

Caco-2 [12] = test: Cytotoxicity against human Caco-2 cells assessed as cell viability at 1 uM measured after 72 hrs by Alamar blue assay; format: toxicity, cell-based; settings: caco-2, 72 h
How it was run: (§5)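 Confluent Caco-2 monolayers (seeded 1.10⁵ cells/cm², 48 h growth; DMEM 25 mM glucose, 10 % FBS, NEAA, 37 °C, 5 % CO₂) exposed 72 h; vehicle 0.1 % DMSO, 0.2 % Triton X-100 as cytotoxic control. Rinsed with PBS, 5 % Alamar Blue in FBS-free medium 30 min at 37 °C; resorufin fluorescence (ex 530/em 570 nm) relative to DMSO. Mean ± SEM, three independent experiments.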

Caco-2 [13] = test: Cytotoxicity against human Caco-2 cells assessed as cell viability at 10 uM measured after 72 hrs by Alamar blue assay; format: toxicity, cell-based; settings: caco-2, 72 h; how it was run: as §5
[14] = Metabolic stability in mouse liver microsomes assessed as recovery in presence of NADPH measured after 120 mins; format: ADME, Microsome; settings: read-out: Drug recovery
[15] = Metabolic stability in mouse liver microsomes assessed as recovery in absence of NADPH measured after 120 mins; format: ADME, Microsome; settings: read-out: Drug recovery
[16] = Inhibition of Pseudomonas aeruginosa IMPDH delta Bateman domain in absence of detergent; how it was run: as §3
[17] = Inhibition of Pseudomonas aeruginosa IMPDH delta Bateman domain in presence of detergent by detergent-sensitive enzyme-inhibition assay
How it was run: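 P. aeruginosa ΔBateman IMPDH dose-response run under reference conditions (0.2 mM IMP, 0.4 mM NAD⁺, 0.2 mM MgATP, 2 mM MgCl₂; Tris-HCl 50 mM pH 8, KCl 100 mM; 30 °C, NADH at 340 nm) with 0.01 % Triton X-100 included, to exclude colloidal aggregation; I50 from logistic fit.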

Sequence of Inosine-5'-monophosphate dehydrogenase 2 (Homo sapiens) (P12268 2-514 limits assumed): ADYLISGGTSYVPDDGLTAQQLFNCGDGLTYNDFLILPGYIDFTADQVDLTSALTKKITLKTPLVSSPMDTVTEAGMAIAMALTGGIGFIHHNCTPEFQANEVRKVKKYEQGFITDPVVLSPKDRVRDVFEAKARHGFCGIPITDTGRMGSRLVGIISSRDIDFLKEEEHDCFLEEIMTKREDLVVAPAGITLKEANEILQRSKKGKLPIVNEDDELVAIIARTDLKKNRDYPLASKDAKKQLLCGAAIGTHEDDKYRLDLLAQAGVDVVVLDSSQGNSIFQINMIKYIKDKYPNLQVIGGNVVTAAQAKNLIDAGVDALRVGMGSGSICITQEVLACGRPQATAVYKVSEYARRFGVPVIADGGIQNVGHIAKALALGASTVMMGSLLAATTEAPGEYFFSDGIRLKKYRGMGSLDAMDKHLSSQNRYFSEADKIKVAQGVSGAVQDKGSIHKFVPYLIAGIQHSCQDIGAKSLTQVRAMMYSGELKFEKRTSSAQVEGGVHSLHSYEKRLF

CC(C)(NC(=O)NCc1ccccc1)c1cccc(-c2cccs2)c1
inhibition [1]: 15%

CC(C)(NC(=O)Nc1ccc(Cl)c([N+](=O)[O-])c1)c1cccc(-c2nccn2Cc2ccccc2)c1
inhibition [1]: 63%

CC(C)(NC(=O)Nc1ccc(Cl)c([N+](=O)[O-])c1)c1cccc(-c2cccnc2F)c1
inhibition [1]: 98%
IC50 [2]: 0.24 µM

CC(C)(NC(=O)NCc1ccccc1)c1cccc(-c2ccccc2)c1
inhibition [1]: 16%

CCOC(=O)n1cc(-c2cccc(C(C)(C)NC(=O)Nc3ccc(Cl)c([N+](=O)[O-])c3)c2)cn1
inhibition [1]: 87%
IC50 [2]: 0.42 µM

CC(C)(NC(=O)Nc1ccc(Cl)c([N+](=O)[O-])c1)c1cccc(-c2cn(C(c3ccccc3)(c3ccccc3)c3ccccc3)cn2)c1
inhibition [1]: 35%

CCOC(=O)n1ccc(-c2cccc(C(C)(C)NC(=O)Nc3ccc(Cl)c([N+](=O)[O-])c3)c2)n1
inhibition [1]: 98%
IC50 [2]: 0.16 µM

CC(C)(NC(=O)NCc1ccccc1)c1cccc(-c2cn[nH]c2)c1
inhibition [1]: 29%

CC(C)(NC(=O)NCc1ccccc1)c1cccc(-c2ccco2)c1
inhibition [1]: 10%
inhibition [3]: inactive
inhibition at 32 µg/mL (Staphylococcus aureus [4]): 0.49%
inhibition (Escherichia coli): 1%
inhibition (Pseudomonas aeruginosa): 6%

CC(C)(NC(=O)Nc1ccc(Cl)c([N+](=O)[O-])c1)c1cccc(-c2nccs2)c1
inhibition [1]: 97%
IC50 [2]: 0.11 µM

CC(C)(NC(=O)Nc1ccc(Cl)c([N+](=O)[O-])c1)c1cccc(-c2cn[nH]c2)c1
inhibition [1]: 97%
IC50 [2]: 0.13 µM
inhibition [5]: 89%
inhibition (Staphylococcus aureus [6]): 93%
inhibition [3]: inactive
inhibition at 32 µg/mL (Staphylococcus aureus [4]): 61.7%
inhibition (Escherichia coli): 84%
IC50 [7]: 5.51 µM
inhibition (Pseudomonas aeruginosa): 99%
IC50 [8]: 0.17 µM
inhibition [9]: Active
inhibition [10]: Active
inhibition [11]: inactive
Activity (Caco-2 [12]): Non-toxic
Activity (Caco-2 [13]): Non-toxic
remaining at 2 h [14]: > 95%
remaining at 2 h [15]: > 95%

CCOc1ncccc1-c1cccc(C(C)(C)NC(=O)Nc2ccc(Cl)c([N+](=O)[O-])c2)c1
inhibition [1]: 95%
IC50 [2]: 0.59 µM

CC(C)(NC(=O)NCc1ccccc1)c1cccc(-c2cc[nH]n2)c1
inhibition [1]: 59%

CC(C)(NC(=O)Nc1ccc(Cl)c([N+](=O)[O-])c1)c1cccc(-c2cccs2)c1
inhibition [1]: 96%
IC50 [2]: 0.14 µM

CC(C)(NC(=O)Nc1ccc(Cl)c([N+](=O)[O-])c1)c1cccc(-c2c[nH]cn2)c1
inhibition [1]: 99%
IC50 [2]: 0.1 µM
inhibition [5]: 88%
inhibition (Staphylococcus aureus [6]): 89%
inhibition [3]: inactive
inhibition at 32 µg/mL (Staphylococcus aureus [4]): 79.3%
inhibition (Escherichia coli): 90%
IC50 [7]: 4.26 µM
inhibition (Pseudomonas aeruginosa): 99%
IC50 [8]: 0.15 µM
inhibition [9]: Active
inhibition [10]: Active
inhibition [11]: inactive
IC50 [16]: 0.15 µM
IC50 [17]: 0.14 µM
Activity (Caco-2 [12]): Non-toxic
Activity (Caco-2 [13]): Non-toxic
remaining at 2 h [14]: > 95%
remaining at 2 h [15]: > 95%

CC(C)(NC(=O)Nc1ccc(Cl)c([N+](=O)[O-])c1)c1cccc(-c2ccco2)c1
inhibition [1]: 99%
IC50 [2]: 0.26 µM

CC(C)(NC(=O)Nc1ccc(Cl)c([N+](=O)[O-])c1)c1cccc(-c2cc[nH]n2)c1
inhibition [1]: 99%
IC50 [2]: 0.11 µM
inhibition [5]: 92%
inhibition (Staphylococcus aureus [6]): 94%
inhibition [3]: inactive
inhibition at 32 µg/mL (Staphylococcus aureus [4]): 79.3%
inhibition (Escherichia coli): 88%
IC50 [7]: 4.95 µM
inhibition (Pseudomonas aeruginosa): 98%
IC50 [8]: 0.16 µM
inhibition [9]: Active
inhibition [10]: Active
inhibition [11]: inactive
Activity (Caco-2 [12]): Non-toxic
Activity (Caco-2 [13]): Non-toxic
remaining at 2 h [14]: > 95%
remaining at 2 h [15]: > 95%
